Data from ChEMBL document CHEMBL2046388, “Synthesis and biological evaluation of novel anticancer bivalent colchicine-tubulizine hybrids” (Bioorg Med Chem, 2012).
Active and inactive are the calls of the source. The rule behind the calls is not given here.

Tests used:
[1] = species: Ovis aries; test: Inhibition of sheep tubulin assembly assessed as half inhibitory molar ratio of compound to tubulin by DAPI fluorometric assay; set-up: unit not given here
Method in brief: (§1)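 Lamb brain tubulin (ammonium sulfate fractionation, ion-exchange chromatography; quantified at 275 nm) was polymerized at 37 °C, started by warming, with DAPI in 20 mM sodium phosphate, 1 mM EGTA, 10 mM MgCl2, 3.4 M glycerol, pH 6.5, with DMSO under 1%. DAPI fluorescence was followed over time, and % inhibition was plotted against the ligand:tubulin molar ratio. Run in triplicate.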

[2] = Lipophilicity, log D of the compound; format: physicochemical; settings: octanol/water
[3] = system: HBL-100; test: Antiproliferative activity against human HBL100 after 72 hrs by MTT assay; format: functional, cell-based; settings: HBL-100, 72 h
[4] = species: Ovis aries; test: Inhibition of sheep tubulin polymerization at 1 to 30 uM by DAPI fluorometric assay; method in brief: as §1

Structure (SMILES) | INH [1] | logD [2] | IC50 [3] [nM] | inhibition [4]
COc1ccc(CNc2nc(NCc3ccc(OC)cc3)nc(NCc3cn(CCCCCCCCCC(=O)N[C@H]4CCc5cc(OC)c(OC)c(OC)c5-c5ccc(OC)c(=O)cc54)nn3)n2)cc1 | 0.99 | 8.465 | 699 | –
COc1ccc(CNc2nc(NCCOC(=O)CCCCc3cn(CCC(=O)N[C@H]4CCc5cc(OC)c(OC)c(OC)c5-c5ccc(OC)c(=O)cc54)nn3)nc(NCc3ccc(OC)cc3)n2)cc1 | 0.41 | 5.591 | 1620 | –
COc1ccc(CNc2nc(NCCOC(=O)CCCCCCCCc3cn(CCC(=O)N[C@H]4CCc5cc(OC)c(OC)c(OC)c5-c5ccc(OC)c(=O)cc54)nn3)nc(NCc3ccc(OC)cc3)n2)cc1 | 0.71 | 7.612 | 687 | Active
COc1ccc(CNc2nc(NCCO)nc(NCc3ccc(OC)cc3)n2)cc1 | 0.34 | – | 3140 | –
COc1ccc(CNc2nc(NCCOC(=O)COCCOCCOCCOCCOCCOCCOCCOCCOCCOCCOCC(=O)N[C@H]3CCc4cc(OC)c(OC)c(OC)c4-c4ccc(OC)c(=O)cc43)nc(NCc3ccc(OC)cc3)n2)cc1 | 3.44 | 2.568 | 2930 | –
COc1ccc(CNc2nc(NCCOC(=O)CCCCCCCCCCCCCCCc3cn(CCCCCC(=O)N[C@H]4CCc5cc(OC)c(OC)c(OC)c5-c5ccc(OC)c(=O)cc54)nn3)nc(NCc3ccc(OC)cc3)n2)cc1 | 2.75 | 9.814 | 599 | –
COc1ccc(CNc2nc(NCCOC(=O)CCc3cn(CCC(=O)N[C@H]4CCc5cc(OC)c(OC)c(OC)c5-c5ccc(OC)c(=O)cc54)nn3)nc(NCc3ccc(OC)cc3)n2)cc1 | 0.48 | 4.815 | 2590 | –
COc1ccc(CNc2nc(NCCOC(=O)CCCc3cn(CCCCCCCCCC(=O)N[C@H]4CCc5cc(OC)c(OC)c(OC)c5-c5ccc(OC)c(=O)cc54)nn3)nc(NCc3ccc(OC)cc3)n2)cc1 | 3.4 | 8.738 | 1010 | –
COc1ccc(CNc2nc(NCCOC(=O)CCCc3cn(CCCCCC(=O)N[C@H]4CCc5cc(OC)c(OC)c(OC)c5-c5ccc(OC)c(=O)cc54)nn3)nc(NCc3ccc(OC)cc3)n2)cc1 | 0.48 | 6.367 | 1860 | –
